Measured values taken from ChEMBL document CHEMBL1255546, “Discovery of potent and selective histamine H3 receptor inverse agonists based on the 3,4-dihydro-2H-pyrazino[1,2-a]indol-1-one scaffold” (Bioorg Med Chem Lett, 2010).
≈ marks a conversion by molar mass, not a printed value. Calls of active or inactive are those of the source. The rule behind the calls is not given here.

Legend:
[1] = target: T1, Histamine H3 receptor (Homo sapiens, UniProt Q9Y5N1); test: Displacement of [3H]-RAMH from human histamine H3 receptor
T1 sequence (Q9Y5N1 whole entry): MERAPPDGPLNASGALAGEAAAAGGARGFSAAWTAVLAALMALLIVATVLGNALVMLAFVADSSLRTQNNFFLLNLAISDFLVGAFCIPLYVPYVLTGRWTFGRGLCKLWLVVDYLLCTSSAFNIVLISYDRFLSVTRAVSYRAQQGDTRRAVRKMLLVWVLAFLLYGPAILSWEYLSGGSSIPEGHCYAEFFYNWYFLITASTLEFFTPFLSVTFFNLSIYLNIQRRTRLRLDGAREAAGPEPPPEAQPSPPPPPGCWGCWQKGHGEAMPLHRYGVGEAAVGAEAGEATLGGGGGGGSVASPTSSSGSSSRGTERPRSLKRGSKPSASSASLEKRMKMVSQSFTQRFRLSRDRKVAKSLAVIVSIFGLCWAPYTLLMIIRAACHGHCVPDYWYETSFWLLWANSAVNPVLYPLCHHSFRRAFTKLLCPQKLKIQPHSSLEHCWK

[2] = target: Histamine H2 receptor (Homo sapiens) (UniProt P25021); test: Displacement of [3H]-tiotidine from human histamine H2 receptor; parameters: concentration or dose not given beside the values; details: concentration not given here
Sequence of Histamine H2 receptor (Homo sapiens) (P25021 whole entry): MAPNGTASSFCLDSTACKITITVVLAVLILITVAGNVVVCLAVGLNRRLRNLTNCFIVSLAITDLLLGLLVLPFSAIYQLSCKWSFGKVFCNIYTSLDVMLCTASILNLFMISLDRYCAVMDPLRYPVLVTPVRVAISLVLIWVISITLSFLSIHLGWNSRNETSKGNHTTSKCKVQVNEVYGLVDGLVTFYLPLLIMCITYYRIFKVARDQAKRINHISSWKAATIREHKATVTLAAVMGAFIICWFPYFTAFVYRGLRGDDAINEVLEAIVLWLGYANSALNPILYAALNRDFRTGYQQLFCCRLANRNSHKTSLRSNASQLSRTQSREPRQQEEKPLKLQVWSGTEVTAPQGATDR
Method in brief: (§1)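 Radioligand displacement assays, single determination (n = 1) each: [3H]-mepyramine at H1, [3H]-tiotidine at H2, [3H]-histamine at H4.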

[3] = target: Histamine H4 receptor (Homo sapiens) (UniProt Q9H3N8); test: Displacement of [3H]-histamine from human histamine H4 receptor; parameters: concentration or dose not given beside the values; details: concentration not given here; method in brief: as §1
Sequence of Histamine H4 receptor (Homo sapiens) (Q9H3N8 whole entry): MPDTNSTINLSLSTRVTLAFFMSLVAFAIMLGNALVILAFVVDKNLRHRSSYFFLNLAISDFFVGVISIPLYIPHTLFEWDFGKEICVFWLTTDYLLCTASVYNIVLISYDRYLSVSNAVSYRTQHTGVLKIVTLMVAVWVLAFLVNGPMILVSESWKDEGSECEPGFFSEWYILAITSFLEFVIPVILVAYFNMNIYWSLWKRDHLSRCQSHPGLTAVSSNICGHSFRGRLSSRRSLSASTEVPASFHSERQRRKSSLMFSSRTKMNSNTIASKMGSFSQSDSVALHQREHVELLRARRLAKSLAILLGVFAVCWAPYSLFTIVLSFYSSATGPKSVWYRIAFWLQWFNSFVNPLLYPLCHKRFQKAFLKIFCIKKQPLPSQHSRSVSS

[4] = target: Histamine H1 receptor (Homo sapiens) (UniProt P35367); test: Displacement of [3H]-mepyramine from human histamine H1 receptor; parameters: concentration or dose not given beside the values; details: concentration not given here; method in brief: as §1
Sequence of Histamine H1 receptor (Homo sapiens) (P35367 whole entry): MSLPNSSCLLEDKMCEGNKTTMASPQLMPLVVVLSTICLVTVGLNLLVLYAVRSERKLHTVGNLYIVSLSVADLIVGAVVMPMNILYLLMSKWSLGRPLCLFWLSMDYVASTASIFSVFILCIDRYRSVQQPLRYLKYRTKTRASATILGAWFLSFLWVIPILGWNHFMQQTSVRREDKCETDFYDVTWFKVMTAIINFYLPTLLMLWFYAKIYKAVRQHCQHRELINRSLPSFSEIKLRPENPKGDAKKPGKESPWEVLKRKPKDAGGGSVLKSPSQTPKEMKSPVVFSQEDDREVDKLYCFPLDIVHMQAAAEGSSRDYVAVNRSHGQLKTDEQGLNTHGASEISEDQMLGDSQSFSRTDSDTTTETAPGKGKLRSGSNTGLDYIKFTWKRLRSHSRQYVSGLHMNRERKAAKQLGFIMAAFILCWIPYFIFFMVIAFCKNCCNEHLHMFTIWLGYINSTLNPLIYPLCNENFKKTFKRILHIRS

[5] = target: T1, Histamine H3 receptor; test: Inverse agonist activity at human recombinant histamine H3 receptor assessed as effect on [35S]GTPgammaS binding; type: functional
[6] = target: T1, Histamine H3 receptor; details: 3 uM
[7] = target: Cytochrome P450 3A4 (Homo sapiens, UniProt P08684); test: Inhibition of CYP3A4; type: ADME
Sequence of Cytochrome P450 3A4 (P08684 whole entry): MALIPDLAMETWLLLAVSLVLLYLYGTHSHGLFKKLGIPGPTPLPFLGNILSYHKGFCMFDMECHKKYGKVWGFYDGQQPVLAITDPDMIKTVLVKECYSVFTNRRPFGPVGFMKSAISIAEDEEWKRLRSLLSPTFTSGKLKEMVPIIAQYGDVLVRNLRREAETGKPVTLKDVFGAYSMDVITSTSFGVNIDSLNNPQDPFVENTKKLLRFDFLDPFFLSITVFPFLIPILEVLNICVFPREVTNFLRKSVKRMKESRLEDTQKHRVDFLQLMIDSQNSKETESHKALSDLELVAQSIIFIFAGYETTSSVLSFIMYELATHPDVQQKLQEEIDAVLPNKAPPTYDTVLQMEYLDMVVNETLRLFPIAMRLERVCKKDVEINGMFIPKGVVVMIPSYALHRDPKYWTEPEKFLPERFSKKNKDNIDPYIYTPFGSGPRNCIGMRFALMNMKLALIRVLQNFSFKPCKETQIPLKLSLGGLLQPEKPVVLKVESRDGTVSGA

[8] = Intrinsic clearance in human liver microsomes; type: ADME, Microsome
[9] = Aqueous solubility of the compound in 0.05 M phosphate buffer at pH 6.5; type: physicochemical
[10] = Lipophilicity, log D of the compound at pH 7.4; type: physicochemical; details: buffer
[11] = target: Cytochrome P450 2C9 (Homo sapiens, UniProt P11712); test: Inhibition of CYP2C9; type: ADME
Sequence of Cytochrome P450 2C9 (P11712 whole entry): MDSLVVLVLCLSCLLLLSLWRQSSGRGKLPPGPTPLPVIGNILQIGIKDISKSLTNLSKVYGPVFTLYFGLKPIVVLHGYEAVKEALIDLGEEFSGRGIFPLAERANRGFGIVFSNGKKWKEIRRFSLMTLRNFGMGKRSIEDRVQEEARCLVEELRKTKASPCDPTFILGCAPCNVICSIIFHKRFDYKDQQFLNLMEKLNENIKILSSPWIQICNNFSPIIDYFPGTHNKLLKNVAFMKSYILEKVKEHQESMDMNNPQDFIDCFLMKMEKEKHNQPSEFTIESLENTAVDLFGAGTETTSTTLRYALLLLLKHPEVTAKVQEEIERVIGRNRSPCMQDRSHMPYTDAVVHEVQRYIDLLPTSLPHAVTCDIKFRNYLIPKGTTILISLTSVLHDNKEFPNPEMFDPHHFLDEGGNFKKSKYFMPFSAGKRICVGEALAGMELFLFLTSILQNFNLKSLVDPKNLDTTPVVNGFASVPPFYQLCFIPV

[12] = target: Cytochrome P450 2D6 (Homo sapiens, UniProt P10635); test: Inhibition of CYP2D6; type: ADME
Sequence of Cytochrome P450 2D6 (P10635 whole entry): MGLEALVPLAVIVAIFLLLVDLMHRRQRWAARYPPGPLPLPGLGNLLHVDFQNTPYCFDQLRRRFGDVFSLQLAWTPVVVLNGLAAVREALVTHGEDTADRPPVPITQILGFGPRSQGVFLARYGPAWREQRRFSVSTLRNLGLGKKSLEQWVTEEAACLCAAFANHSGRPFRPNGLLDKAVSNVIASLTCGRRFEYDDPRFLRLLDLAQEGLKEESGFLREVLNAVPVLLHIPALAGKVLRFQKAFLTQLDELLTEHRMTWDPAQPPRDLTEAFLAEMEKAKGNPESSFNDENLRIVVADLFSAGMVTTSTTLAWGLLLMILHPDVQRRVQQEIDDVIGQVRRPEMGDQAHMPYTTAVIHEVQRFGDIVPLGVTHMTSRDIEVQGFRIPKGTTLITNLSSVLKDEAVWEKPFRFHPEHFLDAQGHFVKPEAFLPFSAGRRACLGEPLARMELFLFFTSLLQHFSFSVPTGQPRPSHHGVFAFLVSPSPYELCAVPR

[13] = Intrinsic clearance in rat liver microsomes; type: ADME, Microsome
[14] = target: T2, Histamine H3 receptor (Rattus norvegicus, UniProt Q9QYN8); test: Inverse agonist activity at rat histamine H3 receptor; type: functional
T2 sequence (Q9QYN8 whole entry): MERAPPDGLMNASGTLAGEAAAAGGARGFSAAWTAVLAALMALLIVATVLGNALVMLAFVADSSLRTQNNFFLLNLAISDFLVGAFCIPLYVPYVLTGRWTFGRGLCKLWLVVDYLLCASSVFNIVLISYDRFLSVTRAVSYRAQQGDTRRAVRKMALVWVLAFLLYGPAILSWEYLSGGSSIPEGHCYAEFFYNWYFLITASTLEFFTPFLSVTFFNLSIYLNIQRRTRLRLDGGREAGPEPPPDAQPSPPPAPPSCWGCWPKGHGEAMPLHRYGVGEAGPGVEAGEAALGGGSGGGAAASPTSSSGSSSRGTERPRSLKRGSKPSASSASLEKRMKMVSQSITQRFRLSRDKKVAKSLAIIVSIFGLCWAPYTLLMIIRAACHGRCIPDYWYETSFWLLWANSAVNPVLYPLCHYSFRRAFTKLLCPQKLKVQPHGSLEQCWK

[15] = tested on: Rattus norvegicus; test: Inhibition of (R)-alpha-methyl histamine-induced increased water intake in rat dipsogenia model at 10 mg/kg, po; type: functional
[16] = target: T2, Histamine H3 receptor; test: Binding affinity to rat histamine H3 receptor
[17] = tested on: Rattus norvegicus; test: Inhibition of water intake in rat dipsogenia model at 10 mg/kg, po; type: functional, organism-based; parameters: dose 10 mg/kg
[18] = tested on: Rattus norvegicus; test: Toxicity in rat assessed as change in behavioral effect at 10 mg/kg, po measured for 1 hr; type: organism-based; parameters: dose 10 mg/kg, route oral; details: in vivo

Row | SMILES | Ki [1] | inhibition [2] | inhibition [3] | inhibition [4] | EC50 [5] | inhibition [6] | IC50 [7] | microsomal CLint [8] | solubility [9] | logD [10] | IC50 [11] | IC50 [12] | microsomal CLint [13] | EC50 [14] | inhibition in vivo at 10 mg/kg [15] | Ki [16] | inhibition [17] | Activity [18]
1 | CC(C)N1CCC(Oc2ccc3c(c2)cc2n3CCN(Cc3ccccn3)C2=O)CC1 | 0.006 µM | 4% | -3% | 6% | 0.014 µM | – | – | – | – | – | – | – | – | – | – | – | – | –
2 | CC(C)N1CCC(Oc2ccc3c(c2)cc2n3CCN(Cc3cccc(F)c3)C2=O)CC1 | 0.014 µM | 21% | 4% | 24% | 0.023 µM | – | – | – | – | – | – | – | – | – | – | – | – | –
3 | O=C1NCCn2c1cc1cc(OCCCN3CCCCC3)ccc12 | 0.018 µM | 45% | 8% | 33% | 0.074 µM | – | – | – | – | – | – | – | – | – | – | – | – | –
4 | CC(C)N1CCC(Oc2ccc3[nH]c4c(c3c2)CCNC4=O)CC1 | > 3 µM | – | – | – | – | 35% | – | – | – | – | – | – | – | – | – | – | – | –
5 | CC(C)N1CCC(Oc2ccc3c(c2)cc2n3CCN(CCO)C2=O)CC1 | 0.046 µM | 14% | -5% | -1% | 0.056 µM | – | > 50 µM | 9 µL/min/mg | > 406 µg/mL | -0.25 | > 50 µM | 0.9 µM | 11 µL/min/mg | – | – | – | – | –
6 | CC(C)N1CCC(Oc2ccc3c(c2)cc2n3[C@H](C)CNC2=O)CC1 | 0.026 µM | 10% | 9% | -4% | 0.029 µM | – | > 50 µM | – | > 455 µg/mL | 0.23 | > 50 µM | 22 µM | 29 µL/min/mg | – | – | – | – | –
7 | CC(C)N1CCC(Oc2ccc3c(c2)cc2n3C[C@H](C)NC2=O)CC1 | 0.006 µM | 26% | 15% | -2% | 0.014 µM | – | > 50 µM | 3 µL/min/mg | > 455 µg/mL | 0.23 | > 50 µM | > 50 µM | – | – | – | – | – | –
8 | CC(C)N1CCC(Oc2ccc3c(c2)cc2n3[C@@H](C)CNC2=O)CC1 | 0.042 µM | 9% | 10% | 11% | 0.094 µM | – | 26 µM | 4 µL/min/mg | 345 µg/mL (≈ 1010 µM) | 0.28 | > 50 µM | > 50 µM | – | – | – | – | – | –
9 | CC(C)N1CCC(Oc2ccc3c(c2)cc2n3C[C@@H](C)N(CC3CC3)C2=O)CC1 | 0.005 µM | 8% | 12% | 3% | 0.018 µM | – | > 50 µM | 6 µL/min/mg | > 441 µg/mL | 1.4 | > 50 µM | > 50 µM | 10 µL/min/mg | 0.018 µM | 64% | 0.012 µM | inactive | Non-toxic
10 | CC(C)N1CCC(Oc2ccc3c(c2)cc2n3CCCN(CC3CC3)C2=O)CC1 | – | 15% | -7% | 5% | 0.036 µM | – | – | – | – | – | – | – | – | – | – | – | – | –
11 | CC(C)N1CCC(Oc2cc3cc4n(c3cc2Br)[C@@H](C)CNC4=O)CC1 | 0.004 µM | 18% | -10% | – | 0.004 µM | – | > 50 µM | 1 µL/min/mg | > 526 µg/mL | 1.13 | > 50 µM | > 50 µM | 12 µL/min/mg | – | – | – | – | –
12 | C[C@H]1CCCN1CCCOc1ccc2c(c1)cc1n2CCNC1=O | 0.021 µM | 10% | 4% | 11% | 0.14 µM | – | – | – | – | – | – | – | – | – | – | – | – | –
13 | CC(C)N1CCC(Oc2ccc3c(c2)cc2n3CCN(C(C)C)C2=O)CC1 | 0.027 µM | -2% | -6% | -6% | 0.025 µM | – | – | – | – | – | – | – | – | – | – | – | – | –
14 | COCCN1CCn2c(cc3cc(OC4CCN(C(C)C)CC4)ccc32)C1=O | 0.019 µM | 6% | 0% | – | 0.051 µM | – | – | – | – | – | – | – | – | – | – | – | – | –
15 | O=C1NCCn2c1cc1cc(OC3CCN(CC4CC4)CC3)ccc12 | 0.129 µM | 9% | 3% | -4% | – | – | – | – | – | – | – | – | – | – | – | – | – | –
16 | CC(C)N1CCC(Oc2ccc3c(c2)cc2n3CCN(CC(F)(F)F)C2=O)CC1 | 0.034 µM | -6% | -4% | -1% | 0.04 µM | – | – | – | – | – | – | – | – | – | – | – | – | –
17 | CC(C)N1CCC(Oc2ccc3c(c2)cc2n3CCNC2=O)CC1 | 0.025 µM | – | 6% | 1% | 0.038 µM | – | > 50 µM | 1 µL/min/mg | > 436 µg/mL | -0.05 | > 50 µM | 4 µM | 70 µL/min/mg | – | – | – | – | –
18 | CC(C)N1CCC(Oc2ccc3c(c2)cc2n3C[C@@H](C)NC2=O)CC1 | 0.009 µM | 13% | 7% | 2% | 0.046 µM | – | > 50 µM | 7 µL/min/mg | 284 µg/mL (≈ 832 µM) | 0.28 | > 50 µM | > 50 µM | 10 µL/min/mg | – | – | – | – | –
19 | CC(C)N1CCC(Oc2ccc3c(c2)cc2n3CCCNC2=O)CC1 | 0.017 µM | 9% | -3% | 3% | 0.026 µM | – | > 50 µM | – | > 455 µg/mL | 0.07 | > 50 µM | > 50 µM | 28 µL/min/mg | – | – | – | – | –
20 | CC(C)N1CCC(Oc2ccc3c(c2)cc(C(=O)N2CCC(F)(F)CC2)n3C(C)C)CC1 | 0.002 µM | -6% | 7% | 9% | 0.002 µM | – | > 50 µM | 4 µL/min/mg | > 589 µg/mL | 1.67 | > 50 µM | 5 µM | 12 µL/min/mg | – | – | – | – | –
21 | CC(C)N1CCC(Oc2ccc3c(c2)cc2n3CCN(CC3CC3)C2=O)CC1 | 0.009 µM | 6% | 7% | – | 0.028 µM | – | > 50 µM | 14 µL/min/mg | > 508 µg/mL | 1.09 | > 50 µM | > 50 µM | 9 µL/min/mg | – | – | – | – | –
22 | CC(C)N1CCC(Oc2ccc3c(c2)cc2n3CCN(Cc3ccc(F)cc3)C2=O)CC1 | 0.007 µM | -3% | 1% | 17% | 0.014 µM | – | > 50 µM | 5 µL/min/mg | 382 µg/mL (≈ 877 µM) | 2.06 | > 50 µM | 35 µM | 17 µL/min/mg | – | – | – | – | –
23 | CC(C)N1CCC(Oc2ccc3c(c2)cc2n3CCN(C)C2=O)CC1 | 0.031 µM | 11% | 0% | -4% | 0.048 µM | – | > 50 µM | 1 µL/min/mg | > 455 µg/mL | 0.13 | > 50 µM | 15 µM | 23 µL/min/mg | – | – | – | – | –
24 | C[C@@H]1CCCN1CCCOc1ccc2c(c1)cc1n2CCNC1=O | 0.007 µM | 4% | -4% | 13% | 0.004 µM | – | > 50 µM | – | > 436 µg/mL | 0.13 | > 50 µM | > 50 µM | 37 µL/min/mg | – | – | – | – | –
25 | CC(C)N1CCC(Oc2cc3cc4n(c3cc2Br)[C@@H](C)CN(CC2CC2)C4=O)CC1 | 0.002 µM | -3% | 1% | 10% | 0.002 µM | – | > 50 µM | 7 µL/min/mg | 506 µg/mL (≈ 1070 µM) | 2.32 | > 50 µM | > 50 µM | 20 µL/min/mg | – | – | – | – | –
26 | CC(C)N1CCC(Oc2ccc3c(c2)cc2n3CCN(Cc3ccccc3F)C2=O)CC1 | 0.006 µM | 6% | 1% | 16% | 0.028 µM | – | – | – | – | – | – | – | – | – | – | – | – | –
27 | C[C@H]1CC[C@H](C)N1CCCOc1ccc2c(c1)cc1n2CCNC1=O | 0.011 µM | 17% | 6% | 16% | 0.024 µM | – | – | – | – | – | – | – | – | – | – | – | – | –
28 | CC(C)N1CCC(Oc2ccc3c(c2)cc2n3CCN(Cc3ccncc3)C2=O)CC1 | 0.005 µM | – | 3% | 4% | 0.012 µM | – | 6 µM | 8 µL/min/mg | > 456 µg/mL | 0.64 | > 50 µM | > 50 µM | 27 µL/min/mg | – | – | – | – | –
29 | CC(C)N1CCC(Oc2ccc3c(c2)cc2n3CCN(Cc3cccnc3)C2=O)CC1 | 0.005 µM | 3% | 3% | 3% | 0.013 µM | – | – | – | – | – | – | – | – | – | – | – | – | –
